{"source": "ChEMBL document CHEMBL4393661", "about": "“PRODRUGS FOR NITROREDUCTASE BASED CANCER THERAPY- 2: Novel amide/Ntr combinations targeting PC3 cancer cells” (Eur J Med Chem, 2019)", "key": {"[1]": {"substrate": "NC(=O)c1cc(N(CCCl)CCCl)c([N+](=O)[O-])cc1[N+](=O)[O-]", "experiment": "(§1) Substrate activity at Escherichia coli nitroreductase nfsB assessed as Kcat using NADH as cofactor at […] in Tris-Cl buffer at pH 7.5 by spectrophotometric method"}, "[2]": {"substrate": "NC(=O)c1cc(N2CC2)c([N+](=O)[O-])cc1[N+](=O)[O-]", "experiment": "as §1"}, "[3]": {"substrate": "CS(=O)(=O)OCCN(CCBr)c1c(C(=O)NCCO)cc([N+](=O)[O-])cc1[N+](=O)[O-]", "experiment": "as §1"}, "[4]": {"substrate": "NC(=O)c1cc(N2CC2)c([N+](=O)[O-])cc1[N+](=O)[O-]", "experiment": "(§2) Substrate activity at Escherichia coli nitroreductase nfsB assessed as Km using NADH as cofactor in Tris-Cl buffer at pH 7.5 by spectrophotometric method", "assay_type": "ADME"}, "[5]": {"substrate": "CS(=O)(=O)OCCN(CCBr)c1c(C(=O)NCCO)cc([N+](=O)[O-])cc1[N+](=O)[O-]", "experiment": "as §2", "assay_type": "ADME"}, "[6]": {"substrate": "NC(=O)c1cc(N2CC2)c([N+](=O)[O-])cc1[N+](=O)[O-]", "experiment": "(§3) Substrate activity at Staphylococcus saprophyticus nitroreductase assessed as Km using NADPH as cofactor in presence of Tris-Cl buffer at pH 7.5 by spectrophotometric method", "assay_type": "ADME", "summary_of_the_method": "(§4)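 Michaelis–Menten parameters for recombinant Ssap-NtrB were measured spectrophotometrically at 25 °C in 25 mM Tris-Cl buffer pH 7.5 containing 5% DMSO as cosolvent.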"}, "[7]": {"substrate": "CCN(C(C)=O)c1cc([N+](=O)[O-])cc([N+](=O)[O-])c1", "experiment": "as §3", "assay_type": "ADME", "summary_of_the_method": "as §4"}}, "data": [{"protein": "Oxygen-insensitive NAD(P)H nitroreductase (Escherichia coli K-12), P38489 (protein) MDIISVALKRHSTKAFDASKKLTPEQAEQIKTLLQYSPSSTNSQPWHFIVASTEEGKARVAKSAAGNYVFNERKMLDASHVVVFCAKTAMDDVWLKLVVDQEDADGRFATPEAKAANDKGRKFFADMHRKDLHDDAEWMAKQVYLNVGNFLLGVAALGLDAVPIEGFDAAILDAEFGLKEKGYTSLVVVPVGHHSVEDFNATLPKSRLPQNITLTEV", "values": [{"measurement": "kcat", "setting": "[1]", "value": 26.4, "unit": "s⁻¹"}, {"measurement": "kcat", "setting": "[2]", "value": 62, "unit": "s⁻¹"}, {"measurement": "kcat", "setting": "[3]", "value": 60, "unit": "s⁻¹"}]}, {"protein": "Oxygen-insensitive NAD(P)H nitroreductase (Escherichia coli K-12) (protein) MDIISVALKRHSTKAFDASKKLTPEQAEQIKTLLQYSPSSTNSQPWHFIVASTEEGKARVAKSAAGNYVFNERKMLDASHVVVFCAKTAMDDVWLKLVVDQEDADGRFATPEAKAANDKGRKFFADMHRKDLHDDAEWMAKQVYLNVGNFLLGVAALGLDAVPIEGFDAAILDAEFGLKEKGYTSLVVVPVGHHSVEDFNATLPKSRLPQNITLTEV", "values": [{"measurement": "Km", "setting": "[4]", "value": 11000, "unit": "µM"}, {"measurement": "kcat/Km", "setting": "[4]", "value": 5600, "unit": "M⁻¹ s⁻¹"}, {"measurement": "Km", "setting": "[5]", "value": 4500, "unit": "µM"}, {"measurement": "kcat/Km", "setting": "[5]", "value": 13000, "unit": "M⁻¹ s⁻¹"}]}, {"protein": "Putative nitroreductase (Staphylococcus saprophyticus subsp. saprophyticus ATCC 15305 = NCTC 7292) (protein) MINNNFEEILMNRKSVKVFDEQVKIPKAEMDEMIKKATTAPSSVNMQPWRFLVVESDEGKDTLRPLIRFNTRQNDSSAAMVVIFGDMKSQTNAEEIYGNAVKHDLMPEEVKQEMLKKVIPLYDNAPKEQMNDIVKIDSSLAAMQFMLVAKAHGYDTNPIGGFESDQIADAFGIDSERYVPVLIVAIGKAKNPAHGSYRLPTETVTKYV", "values": [{"measurement": "Km", "setting": "[6]", "value": 1070, "unit": "µM"}, {"measurement": "kcat", "setting": "[6]", "value": 2.26, "unit": "s⁻¹"}, {"measurement": "kcat/Km", "setting": "[6]", "value": 2120, "unit": "M⁻¹ s⁻¹"}, {"measurement": "Km", "setting": "[7]", "value": 96.9, "unit": "µM"}]}]}
